Test results as given in ChEMBL document CHEMBL1159125, “Novel 3-aminopyrazole inhibitors of MK-2 discovered by scaffold hopping strategy” (Bioorg Med Chem Lett, 2010).
Calls of active or inactive are those of the source. The rule behind the calls is not given here.

Key:
[1] = Permeability from apical to basolateral side in human Caco-2 cells; format: ADME, cell-based
[2] = molecular target: Mitogen-activated protein kinase 9 (Homo sapiens, UniProt P45984); experiment: Inhibition of JNK2
Mus musculus [3] = experiment: Antiinflammatory activity in OF1 mouse assessed as inhibition of LPS-induced TNFalpha release at 30 mg/kg, po administered 1 hr prior to LPS challenge measured by ELISA; format: functional, organism-based; set-up: dose 30 mg/kg
Summary of the method: (§1)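 Female OF1 mice, 8 weeks old, given compound orally; LPS (20 mg/kg) injected 1 h later. Blood withdrawn 1 h after LPS. Plasma mouse TNFα measured by ELISA; inhibition reported as percent.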

THP-1 = experiment: Cytotoxicity against human THP1 cells; format: cell-based
[4] = Drug level in OF1 mouse blood at 30 mg/kg, po after 1 hr; format: ADME, organism-based, OF; set-up: dose 30 mg/kg, route oral; settings: read-out: Drug uptake
Summary of the method: (§2)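 Female OF1 mice, 8 weeks old, dosed orally, then LPS (20 mg/kg) injected 1 h later. Blood taken 1 h after LPS, and compound blood levels quantified by LC–MS/MS.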

[5] = Aqueous solubility at pH 1 to 6.8; format: physicochemical; settings: aqueous medium
[6] = molecular target: Cyclin-dependent kinase 2 (Homo sapiens, UniProt P24941); experiment: Inhibition of CDK2
[7] = Drug level in po dosed OF1 mouse blood after 4 hr; format: ADME, organism-based, OF; settings: read-out: Drug uptake
[8] = Drug level in po dosed OF1 mouse blood after 6 hr; format: ADME, organism-based, OF; settings: read-out: Drug uptake
[9] = Drug level in po dosed OF1 mouse blood after 1 hr; format: ADME, organism-based, OF; settings: read-out: Drug uptake; summary of the method: as §2
Mus musculus [10] = experiment: Antiinflammatory activity in po dosed OF1 mouse assessed as inhibition of LPS-induced TNFalpha release administered 1 hr prior to LPS challenge measured by ELISA; format: functional; summary of the method: as §1
Mus musculus [11] = experiment: Antiinflammatory activity in po dosed OF1 mouse assessed as inhibition of LPS-induced TNFalpha release administered 4 hr prior to LPS challenge measured by ELISA; format: functional; set-up: scale not given: the % may be the effect or the level left
Mus musculus [12] = experiment: Antiinflammatory activity in OF1 mouse assessed as inhibition of LPS-induced TNFalpha release at 100 mg/kg, po administered 1 hr prior to LPS challenge; format: functional; summary of the method: as §1
[13] = molecular target: Mitogen-activated protein kinase 8 (Homo sapiens, UniProt P45983); experiment: Inhibition of JNK1
Mus musculus [14] = experiment: Antiinflammatory activity in po dosed OF1 mouse assessed as inhibition of LPS-induced TNFalpha release administered 6 hr prior to LPS challenge measured by ELISA; format: functional; set-up: scale not given: the % may be the effect or the level left
[15] = Drug level in OF1 mouse blood at 100 mg/kg, po after 1 hr; format: ADME, organism-based, OF; set-up: dose 100 mg/kg, route oral; settings: read-out: Drug uptake; summary of the method: as §2
[16] = molecular target: Mitogen-activated protein kinase 14 (Homo sapiens, UniProt Q16539); experiment: Inhibition of p38alpha
Mitogen-activated protein kinase 14, sequence (Q16539 whole entry): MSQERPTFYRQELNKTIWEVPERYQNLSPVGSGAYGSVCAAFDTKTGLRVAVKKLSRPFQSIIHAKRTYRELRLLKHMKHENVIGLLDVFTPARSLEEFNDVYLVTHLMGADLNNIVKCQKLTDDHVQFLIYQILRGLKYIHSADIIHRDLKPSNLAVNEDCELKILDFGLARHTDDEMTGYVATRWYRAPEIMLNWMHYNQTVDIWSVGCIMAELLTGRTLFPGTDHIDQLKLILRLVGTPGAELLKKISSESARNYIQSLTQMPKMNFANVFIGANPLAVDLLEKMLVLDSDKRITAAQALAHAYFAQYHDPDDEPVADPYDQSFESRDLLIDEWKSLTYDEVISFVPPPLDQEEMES

Mitogen-activated protein kinase 8, sequence (P45983 whole entry): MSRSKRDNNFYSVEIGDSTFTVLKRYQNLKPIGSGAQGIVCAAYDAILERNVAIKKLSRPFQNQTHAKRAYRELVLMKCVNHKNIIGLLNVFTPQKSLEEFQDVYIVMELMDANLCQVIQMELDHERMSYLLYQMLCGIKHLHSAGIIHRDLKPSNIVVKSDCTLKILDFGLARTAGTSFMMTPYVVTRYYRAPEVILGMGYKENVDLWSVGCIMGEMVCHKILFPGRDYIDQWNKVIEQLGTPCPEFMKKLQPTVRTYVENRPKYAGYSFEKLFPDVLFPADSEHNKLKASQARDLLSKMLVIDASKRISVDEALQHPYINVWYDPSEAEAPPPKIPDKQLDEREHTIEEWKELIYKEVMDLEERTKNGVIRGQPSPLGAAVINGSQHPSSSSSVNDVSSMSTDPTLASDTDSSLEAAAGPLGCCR
Mitogen-activated protein kinase 9, sequence (P45984 whole entry): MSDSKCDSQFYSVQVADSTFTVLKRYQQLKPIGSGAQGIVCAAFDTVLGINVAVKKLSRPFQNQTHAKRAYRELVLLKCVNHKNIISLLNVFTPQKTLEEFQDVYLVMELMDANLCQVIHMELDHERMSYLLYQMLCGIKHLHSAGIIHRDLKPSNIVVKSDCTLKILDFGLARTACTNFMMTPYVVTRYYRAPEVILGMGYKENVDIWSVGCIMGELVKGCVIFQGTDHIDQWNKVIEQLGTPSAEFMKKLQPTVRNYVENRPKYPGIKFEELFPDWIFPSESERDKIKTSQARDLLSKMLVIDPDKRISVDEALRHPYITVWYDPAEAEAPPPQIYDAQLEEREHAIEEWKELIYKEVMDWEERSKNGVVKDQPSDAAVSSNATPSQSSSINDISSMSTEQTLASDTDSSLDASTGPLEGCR

## COc1ccc(-n2cc(-c3ccc4c(c3)C(=O)NCC4)c(N)n2)cc1
[1]
  Papp A→B: 48.3 ×10⁻⁶ cm/s

## Nc1nn(-c2cccc(-c3ccc4cc[nH]c4c3)c2)cc1-c1ccc2c(c1)CCNC2=O
[2]
  IC50: > 10 µM
Mus musculus [3]
  Activity: inactive
THP-1
  IC50: > 20 µM
[4]
  concentration at 1 h: 1.7 µM
[5]
  solubility: < 2 µg/mL
[6]
  IC50: > 10 µM
[7]
  concentration at 4 h: 6.8 µM
[8]
  concentration at 6 h: 25.8 µM
[9]
  concentration at 1 h: 14.1 µM
Mus musculus [10]
  inhibition (INH): 66%
Mus musculus [11]
  Activity: 23%
Mus musculus [12]
  inhibition in vivo at 100 mg/kg: 68%
[13]
  IC50: > 10 µM
Mus musculus [14]
  Activity: 67%
[15]
  concentration at 1 h: 17.4 µM
[16]
  IC50: > 10 µM
